Laboratory results published in ChEMBL document CHEMBL1137547, “Synthesis and antifungal activities of novel 2-aminotetralin derivatives” (2007).
In brackets after ≈: the same amount, converted by molar mass.

Assays:
Assay type in all cases: functional
[1] = test system: Microsporum; assay: Antifungal activity against Microsporum gypseum
In short: (§1)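 Dermatophytes were tested by NCCLS serial dilution in RPMI 1640 with 0.165 M MOPS and incubated at 28 °C. Compounds were dissolved in DMSO and diluted in medium. Strains came from ATCC or clinical isolates. The MIC was read at 7 d as the lowest concentration reducing turbidity by ≥80% relative to the drug-free control.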

[2] = test system: Cryptococcus neoformans; assay: Antifungal activity against Cryptococcus neoformans after 72 hrs
In short: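 Cryptococcus neoformans was tested by NCCLS serial dilution in MOPS-buffered (0.165 M) RPMI 1640 at 35 °C. Compounds were dissolved in DMSO and diluted in medium. The MIC was read at 72 h as the lowest concentration giving turbidity inhibition of ≥80% relative to the growth control.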

[3] = test system: Candida parapsilosis; assay: Antifungal activity against Candida parapsilosis after 24 hrs; conditions: Lodderomyces parapsilosis
In short: (§2)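 Candida yeasts were tested by NCCLS microdilution in RPMI 1640 buffered with 0.165 M MOPS and incubated at 35 °C. Compounds were dissolved in DMSO and serially diluted in medium. Isolates came from ATCC or the clinic. The MIC was read at 24 h as the lowest concentration achieving ≥80% growth inhibition versus the control.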

[4] = test system: Fonsecaea compacta; assay: Antifungal activity against Fonsecaea compacta
In short: (§3)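 NCCLS broth serial dilution in RPMI 1640 buffered with 0.165 M MOPS. Compounds were dissolved in DMSO and serially diluted in medium. Strains came from ATCC or clinical isolates. The growth MIC for filamentous fungi was read at 7 d, taken as the lowest concentration giving ≥80% turbidity inhibition versus the growth control.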

[5] = test system: Candida albicans; assay: Antifungal activity against Candida albicans after 24 hrs; in short: as §2
[6] = test system: Trichophyton rubrum; assay: Antifungal activity against Trichophyton rubrum; in short: as §1
[7] = test system: Aspergillus fumigatus; assay: Antifungal activity against Aspergillus fumigatus; in short: as §3

SMILES	MIC [1] [µM]	MIC [2] [µM]	MIC [3] [µM]	MIC [4] [µM]	MIC [5] [µM]	MIC [6] [µM]	MIC [7] [µM]
CCCCCCCCCCN1CCc2cc(O)c(O)cc2C1	> 64	1 (≈ 0.305 µg/mL)	0.5 (≈ 0.153 µg/mL)	16 (≈ 4.89 µg/mL)	> 64	1 (≈ 0.305 µg/mL)	16 (≈ 4.89 µg/mL)
Oc1ccc2c(c1)CC(Nc1ccc(Cl)cc1)CC2 (configuration not stated)	4 (≈ 1.1 µg/mL)	16 (≈ 4.38 µg/mL)	32 (≈ 8.76 µg/mL)	32 (≈ 8.76 µg/mL)	> 64	2 (≈ 0.548 µg/mL)	64 (≈ 17.5 µg/mL)
Oc1cccc2c1CC(Nc1ccc(Cl)cc1)CC2 (configuration not stated)	8 (≈ 2.19 µg/mL)	32 (≈ 8.76 µg/mL)	32 (≈ 8.76 µg/mL)	64 (≈ 17.5 µg/mL)	16 (≈ 4.38 µg/mL)	8 (≈ 2.19 µg/mL)	> 64
CCCCNC1CCc2cccc(O)c2C1 (configuration not stated)	64 (≈ 14 µg/mL)	> 64	> 64	> 64	> 64	> 64	> 64
CCCCCCCCNC1CCc2cccc(OC)c2C1 (configuration not stated)	8 (≈ 2.32 µg/mL)	16 (≈ 4.63 µg/mL)	32 (≈ 9.26 µg/mL)	8 (≈ 2.32 µg/mL)	16 (≈ 4.63 µg/mL)	4 (≈ 1.16 µg/mL)	32 (≈ 9.26 µg/mL)
NC1CCc2c(O)cccc2C1 (configuration not stated)	> 64	> 64	> 64	32 (≈ 5.22 µg/mL)	> 64	> 64	> 64
NC1CCc2cc(O)ccc2C1 (configuration not stated)	> 64	> 64	> 64	32 (≈ 5.22 µg/mL)	> 64	> 64	> 64
NC1CCc2ccc(O)cc2C1 (configuration not stated)	> 64	> 64	> 64	32 (≈ 5.22 µg/mL)	> 64	> 64	> 64
CCCCCCCCNC1CCc2cccc(O)c2C1 (configuration not stated)	4 (≈ 1.1 µg/mL)	8 (≈ 2.2 µg/mL)	8 (≈ 2.2 µg/mL)	4 (≈ 1.1 µg/mL)	2 (≈ 0.551 µg/mL)	8 (≈ 2.2 µg/mL)	
COc1ccc2c(c1)CCC(N)C2 (configuration not stated)	> 64	> 64	> 64	> 64	> 64	64 (≈ 11.3 µg/mL)	> 64
CCCCCCCCNC1CCc2c(O)cccc2C1 (configuration not stated)	8 (≈ 2.2 µg/mL)	32 (≈ 8.81 µg/mL)	64 (≈ 17.6 µg/mL)	8 (≈ 2.2 µg/mL)	8 (≈ 2.2 µg/mL)	4 (≈ 1.1 µg/mL)	> 64
CCCCCCCCCNC1CCc2ccc(OC)cc2C1 (configuration not stated)	4 (≈ 1.21 µg/mL)	4 (≈ 1.21 µg/mL)	4 (≈ 1.21 µg/mL)	2 (≈ 0.607 µg/mL)	0.25 (≈ 0.0759 µg/mL)	0.0625 (≈ 0.019 µg/mL)	16 (≈ 4.86 µg/mL)
CCCCCCCCCNC1CCc2cccc(OC)c2C1 (configuration not stated)	64 (≈ 19.4 µg/mL)	4 (≈ 1.21 µg/mL)	1 (≈ 0.303 µg/mL)	2 (≈ 0.607 µg/mL)	0.5 (≈ 0.152 µg/mL)	2 (≈ 0.607 µg/mL)	16 (≈ 4.86 µg/mL)
CCCCCCCCCNC1CCc2c(O)cccc2C1 (configuration not stated)	8 (≈ 2.32 µg/mL)	8 (≈ 2.32 µg/mL)	32 (≈ 9.26 µg/mL)	4 (≈ 1.16 µg/mL)	1 (≈ 0.289 µg/mL)	4 (≈ 1.16 µg/mL)	64 (≈ 18.5 µg/mL)
CCCCCCCCCNC1CCc2cccc(O)c2C1 (configuration not stated)	4 (≈ 1.16 µg/mL)	8 (≈ 2.32 µg/mL)	8 (≈ 2.32 µg/mL)	4 (≈ 1.16 µg/mL)	1 (≈ 0.289 µg/mL)	4 (≈ 1.16 µg/mL)	16 (≈ 4.63 µg/mL)
CCCCCCCCCCNC1CCc2cc(OC)ccc2C1 (configuration not stated)	4 (≈ 1.27 µg/mL)	16 (≈ 5.08 µg/mL)	8 (≈ 2.54 µg/mL)	8 (≈ 2.54 µg/mL)	0.25 (≈ 0.0794 µg/mL)	1 (≈ 0.318 µg/mL)	> 64
CCCCCCCCCCNC1CCc2ccc(O)cc2C1 (configuration not stated)	4 (≈ 1.21 µg/mL)	1 (≈ 0.303 µg/mL)	4 (≈ 1.21 µg/mL)	2 (≈ 0.607 µg/mL)	1 (≈ 0.303 µg/mL)	0.25 (≈ 0.0759 µg/mL)	32 (≈ 9.71 µg/mL)
CCCCCCCCCCCCNC1CCc2c(cccc2OC)C1 (configuration not stated)	16 (≈ 5.53 µg/mL)	8 (≈ 2.76 µg/mL)	16 (≈ 5.53 µg/mL)	8 (≈ 2.76 µg/mL)	8 (≈ 2.76 µg/mL)	0.5 (≈ 0.173 µg/mL)	> 64
NC1CCc2cccc(O)c2C1 (configuration not stated)	> 64	> 64	> 64	32 (≈ 5.22 µg/mL)	> 64	> 64	> 64
CCCCNC1CCc2c(cccc2OC)C1 (configuration not stated)	> 64	> 64	> 64	> 64	> 64	64 (≈ 14.9 µg/mL)	> 64
CCCCNC1CCc2ccc(OC)cc2C1 (configuration not stated)	64 (≈ 14.9 µg/mL)	> 64	64 (≈ 14.9 µg/mL)	4 (≈ 0.933 µg/mL)	64 (≈ 14.9 µg/mL)	4 (≈ 0.933 µg/mL)	> 64
CCCCCCCCCCCCNC1CCc2ccc(OC)cc2C1 (configuration not stated)	2 (≈ 0.691 µg/mL)	1 (≈ 0.346 µg/mL)	1 (≈ 0.346 µg/mL)	8 (≈ 2.76 µg/mL)	2 (≈ 0.691 µg/mL)	2 (≈ 0.691 µg/mL)	16 (≈ 5.53 µg/mL)

SMILES	MIC [1] [µM]	MIC [2] [µM]	MIC [3] [µM]	MIC [4] [µM]	MIC [5] [µM]	MIC [6] [µM]	MIC [7] [µM]
CCCCCCCCCCCCNC1CCc2cccc(OC)c2C1 (configuration not stated)	64 (≈ 22.1 µg/mL)	16 (≈ 5.53 µg/mL)	16 (≈ 5.53 µg/mL)	8 (≈ 2.76 µg/mL)	4 (≈ 1.38 µg/mL)	4 (≈ 1.38 µg/mL)	32 (≈ 11.1 µg/mL)
CCCCCCCCCCCCNC1CCc2cc(O)ccc2C1 (configuration not stated)	8 (≈ 2.65 µg/mL)	2 (≈ 0.663 µg/mL)	8 (≈ 2.65 µg/mL)	4 (≈ 1.33 µg/mL)	1 (≈ 0.332 µg/mL)	2 (≈ 0.663 µg/mL)	> 64
CCCCNC1CCc2c(O)cccc2C1 (configuration not stated)	> 64	> 64	> 64	64 (≈ 14 µg/mL)	> 64	64 (≈ 14 µg/mL)	> 64
CCCCNC1CCc2cc(O)ccc2C1 (configuration not stated)	> 64	> 64	> 64	> 64	> 64	64 (≈ 14 µg/mL)	> 64
CCCCCCCCCCCCNC1CCc2cccc(O)c2C1 (configuration not stated)	> 64	32 (≈ 10.6 µg/mL)	32 (≈ 10.6 µg/mL)	8 (≈ 2.65 µg/mL)	16 (≈ 5.3 µg/mL)	4 (≈ 1.33 µg/mL)	32 (≈ 10.6 µg/mL)
COc1cccc2c1CC(Nc1ccc(Cl)cc1)CC2 (configuration not stated)	32 (≈ 9.21 µg/mL)	> 64	> 64	> 64	> 64	> 64	> 64
CCCCCCCCCCNC1CCc2cccc(OC)c2C1 (configuration not stated)	2 (≈ 0.635 µg/mL)	1 (≈ 0.318 µg/mL)	2 (≈ 0.635 µg/mL)	1 (≈ 0.318 µg/mL)	0.25 (≈ 0.0794 µg/mL)	1 (≈ 0.318 µg/mL)	16 (≈ 5.08 µg/mL)
CCCCCCCCCCCCNC1CCc2ccc(O)cc2C1 (configuration not stated)	4 (≈ 1.33 µg/mL)	32 (≈ 10.6 µg/mL)	> 64	32 (≈ 10.6 µg/mL)	16 (≈ 5.3 µg/mL)	1 (≈ 0.332 µg/mL)	> 64
CCCCCCCCNC1CCc2c(cccc2OC)C1 (configuration not stated)	> 64	16 (≈ 4.63 µg/mL)	16 (≈ 4.63 µg/mL)	4 (≈ 1.16 µg/mL)	8 (≈ 2.32 µg/mL)	8 (≈ 2.32 µg/mL)	16 (≈ 4.63 µg/mL)
CCCCCCCCNC1CCc2ccc(OC)cc2C1 (configuration not stated)	8 (≈ 2.32 µg/mL)	16 (≈ 4.63 µg/mL)	32 (≈ 9.26 µg/mL)	4 (≈ 1.16 µg/mL)	1 (≈ 0.289 µg/mL)	4 (≈ 1.16 µg/mL)	64 (≈ 18.5 µg/mL)
CCCCNC1CCc2cccc(OC)c2C1 (configuration not stated)	32 (≈ 7.47 µg/mL)	> 64	> 64	0.25 (≈ 0.0583 µg/mL)	> 64	16 (≈ 3.73 µg/mL)	64 (≈ 14.9 µg/mL)
Oc1ccc2c(c1)CCC(Nc1ccc(Cl)cc1)C2 (configuration not stated)	4 (≈ 1.1 µg/mL)	16 (≈ 4.38 µg/mL)	32 (≈ 8.76 µg/mL)	32 (≈ 8.76 µg/mL)	> 64	0.25 (≈ 0.0684 µg/mL)	64 (≈ 17.5 µg/mL)
COc1cccc2c1CCC(N)C2 (configuration not stated)	> 64	> 64	> 64	64 (≈ 11.3 µg/mL)	> 64	8 (≈ 1.42 µg/mL)	> 64
COc1cccc2c1CC(N)CC2 (configuration not stated)	> 64	> 64	> 64	> 64	> 64	64 (≈ 11.3 µg/mL)	> 64
CCCCCCCCCCCCNC1CCc2cc(OC)ccc2C1 (configuration not stated)	> 64	4 (≈ 1.38 µg/mL)	32 (≈ 11.1 µg/mL)	64 (≈ 22.1 µg/mL)	4 (≈ 1.38 µg/mL)	4 (≈ 1.38 µg/mL)	> 64
CCCCCCCCCCCCNC1CCc2c(O)cccc2C1 (configuration not stated)	2 (≈ 0.663 µg/mL)	> 64	> 64	> 64	4 (≈ 1.33 µg/mL)	32 (≈ 10.6 µg/mL)	> 64
CCCCNC1CCc2cc(OC)ccc2C1 (configuration not stated)	> 64	64 (≈ 14.9 µg/mL)	> 64	> 64	64 (≈ 14.9 µg/mL)	64 (≈ 14.9 µg/mL)	> 64
CCCCNC1CCc2ccc(O)cc2C1 (configuration not stated)	64 (≈ 14 µg/mL)	> 64	> 64	64 (≈ 14 µg/mL)	> 64	> 64	> 64
CCCCCCCCNC1CCc2ccc(O)cc2C1 (configuration not stated)	4 (≈ 1.1 µg/mL)	16 (≈ 4.41 µg/mL)	32 (≈ 8.81 µg/mL)	8 (≈ 2.2 µg/mL)	4 (≈ 1.1 µg/mL)	8 (≈ 2.2 µg/mL)	> 64
CCCCCCCCCNC1CCc2ccc(O)cc2C1 (configuration not stated)	8 (≈ 2.32 µg/mL)	8 (≈ 2.32 µg/mL)	16 (≈ 4.63 µg/mL)	8 (≈ 2.32 µg/mL)	1 (≈ 0.289 µg/mL)	4 (≈ 1.16 µg/mL)	64 (≈ 18.5 µg/mL)
Oc1cccc2c1CCC(Nc1ccc(Cl)cc1)C2 (configuration not stated)	0.5 (≈ 0.137 µg/mL)	8 (≈ 2.19 µg/mL)	8 (≈ 2.19 µg/mL)	16 (≈ 4.38 µg/mL)	2 (≈ 0.548 µg/mL)	2 (≈ 0.548 µg/mL)	64 (≈ 17.5 µg/mL)
COc1ccc2c(c1)CC(N)CC2 (configuration not stated)	> 64	> 64	> 64	> 64	> 64	64 (≈ 11.3 µg/mL)	> 64
